# Screening data from PubChem BioAssay.
# This is a sample that favours compounds with a hit; in the whole collection about 4.5% have one here.
# OX1R antag-1: OX1R (HCRTR1) antagonists, primary screen, fluorescence, CHO/OX1R cells, Fluo-8 calcium, orexin A. Orexin/Hypocretin receptor type 1 (Homo sapiens), O43613. Fluo-8 calcium fluorescence. inhibition, % at 5 µM. 0.43% of 330,000 active. AID 434989, 2010;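 active means inhibition above its plate's threshold, mean inhibition of all tested compounds on the plate plus 3 SD, cut at about 37% in these data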;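 further: 0% = orexin A challenge wells and 100% = SB-334867-A antagonist wells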
# TAAR1 antagonist: human TAAR1 antagonists, primary screen, Fluo-8 calcium fluorescence, CHO RD-HGA16 cells | Trace amine-associated receptor 1 (Homo sapiens), Q96RJ0 | antagonist | inhibition, % at 3 µM | 1.5% of 360,000 active;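 active means inhibition above a per-plate cutoff, the mean inhibition of test compounds on that plate plus 3 SD, cut at about 49% in these data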;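 further: 0% = DMSO plus EC80 beta-PEA response and 100% = DMSO alone without agonist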
# Target sequence (Q96RJ0 whole entry, looked up): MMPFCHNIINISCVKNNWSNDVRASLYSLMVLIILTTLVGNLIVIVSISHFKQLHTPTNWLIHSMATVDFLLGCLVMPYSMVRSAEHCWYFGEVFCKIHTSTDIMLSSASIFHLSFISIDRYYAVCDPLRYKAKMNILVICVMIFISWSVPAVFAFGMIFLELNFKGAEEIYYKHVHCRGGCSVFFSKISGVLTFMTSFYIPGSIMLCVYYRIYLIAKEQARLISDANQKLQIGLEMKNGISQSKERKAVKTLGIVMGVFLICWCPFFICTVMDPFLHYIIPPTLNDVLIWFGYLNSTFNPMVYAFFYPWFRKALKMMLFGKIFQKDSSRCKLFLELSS
#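 Material: CHO RD-HGA16 cells bearing hTAAR1; compound dosing: one-point dosing, 3 µM nominal final; schedule: dye loading 75 min at 37 °C, then 30 min room temperature; measured by: calcium fluorescence with Fluo-8; control set: vehicle and agonist controls; replication: n of 1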
# OX1R antag-2: antagonists of human orexin 1 receptor (OX1R); OX1R-expressing cells, FRET antagonist read-out; inhibition, % at 6.6 µM; 1.8% of 330,000 active; in the data active means inhibition mostly above about 38%, no sharp cut-off; inactive means mostly below about 40%;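 further: 0% = agonist challenge alone and 100% = reference antagonist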
# GPR7 antagonist: GPR7 receptor antagonists, primary screen, cell-based, fluorescence, single concentration; GPR7-expressing cells, fluorescence antagonist assay; inhibition, % at 4.4 µM; 1.1% of 290,000 active; AID 1861, 2009; in the data active means inhibition above about 16%, passing the limit was not always enough;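 further: cells stimulated with the agonist NPW; 0% = agonist with vehicle and 100% = vehicle without agonist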
# Target sequence (P48145 whole entry, looked up): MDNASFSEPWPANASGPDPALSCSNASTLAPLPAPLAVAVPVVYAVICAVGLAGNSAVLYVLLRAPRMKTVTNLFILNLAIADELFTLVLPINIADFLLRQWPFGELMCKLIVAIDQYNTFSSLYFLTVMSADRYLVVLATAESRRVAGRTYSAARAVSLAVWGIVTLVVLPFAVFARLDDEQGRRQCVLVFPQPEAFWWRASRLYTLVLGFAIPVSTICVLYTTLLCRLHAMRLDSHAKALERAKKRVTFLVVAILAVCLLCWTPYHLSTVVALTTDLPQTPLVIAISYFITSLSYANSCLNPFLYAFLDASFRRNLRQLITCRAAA
# TAAR1 agonist: human TAAR1 agonists, primary screen, Fluo-8 calcium fluorescence, CHO RD-HGA16 cells | vehicle wells 0%, saturating PEA agonist 100% | 0.99% of 360,000 active | activation, % at 3 µM | Trace amine-associated receptor 1 (Homo sapiens), Q96RJ0;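 active means activation above the mean activation of all test compounds in the run plus 3 SD, cut at about 38% in these data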
#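 test system = CHO RD-HGA16 cells carrying human TAAR1 plus Gα16 | schedule = 17-24 h seeding, 75 min 37 °C dye, 30 min RT | compound dosing = 3 µM single concentration | control set = DMSO and PEA EC100 | replicates = n 1 | signal = Fluo-8 fluorescence, 5 s baseline then 140 s kinetic read | measure = percent activation vs PEA EC100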
# CHO parental Ca: ATP-evoked calcium signal inhibitors, parental CHO, primary screen, counter-screen for OX1R antagonist project, cell-based, fluorescence, Fluo-8 calcium dye. inhibition, % at 5.6 µM. 0.63% of 330,000 active. parental CHO-K1, ATP-induced calcium, Fluo-8 fluorescence;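 active means inhibition above that plate's mean sample inhibition plus 3 SD, cut at about 26% in these data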;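 further: 0% = ATP-challenged DMSO wells and 100% = DMSO wells without ATP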
#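 Material: parental CHO cells / Compound: single nominal dose of 5.6 µM per compound / Signal: Fluo-8 fluorescence / Replicates: singlicate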
# GPR7 antag conf: GPR7 receptor antagonists, confirmation, cell-based, fluorescence, single concentration; shares compounds with GPR7 antagonist; GPR7-expressing cells, calcium fluorescence antagonist mode; inhibition, % at 4.4 µM; 52% of 2,400 active; AID 1952, 2009; in the data active means inhibition above about 24%;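 further: stimulated with the GPR7 agonist NPW; 0% = agonist plus vehicle and 100% = vehicle alone without agonist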
# MCHR1 antagonist: MCHR1 antagonists in cells, counter-screen for GPR7 antagonist project, cell-based, fluorescence, human; shares compounds with GPR7 antagonist; MCHR1-expressing cells, fluorescence antagonist assay; inhibition, % at 4.4 µM; 62% of 2,400 active; AID 2148, 2009; in the data active means inhibition above about 22%;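 further: 0% = vehicle with agonist and 100% = vehicle without agonist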
# TAAR1 ag conf: human TAAR1 agonists, retest of hits, confirmation, Fluo-8 calcium fluorescence, CHO RD-HGA16 cells. shares compounds with TAAR1 agonist. scaled: DMSO 0%, maximal phenethylamine 100%. activation, % at 3 µM. 82% of 2,400 active;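 active means activation above a cutoff set at the run's mean compound activation plus 3 SD, cut at about 39% in these data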
# Ga16 nonsel ag: nonselective calcium mobilization agonists, CHO-Ga16 cells, counter-screen for hTAAR1 agonist project, cell-based, fluorescence, CHO-Ga16 parental line | shares compounds with TAAR1 agonist | Fluo-8 calcium fluorescence; normalized to maximal ATP response, DMSO zero | activation, % at 3 µM | 50% of 2,400 active | AID 651787, 2012;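 active means activation above the run cutoff, the mean activation over all tested wells plus 3 SD, cut at about 12% in these data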;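 further: 0% = DMSO wells and 100% = maximal ATP response on the peak over basal ratio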
# TAAR1 desensitize: TAAR1 desensitization by agonist hits, confirmation, counter-screen for TAAR1 agonist project, cell-based, fluorescence, tachyphylaxis. inhibition, % at 3 µM. 46% of 2,400 active. shares compounds with TAAR1 agonist. CHO RD-HGA16 hTAAR1, Fluo-8 calcium, beta-PEA response inhibition;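 active means inhibition above the run cutoff, the mean inhibition of all test compounds plus 3 SD, cut at about 49% in these data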;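 further: beta-PEA stimulus applied at its EC80; loss of beta-PEA calcium signal after compound pretreatment read as receptor desensitization; 0% = DMSO with beta-PEA at EC80 and 100% = DMSO alone without agonist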
# Ga16 nonsel ant: inhibition of ATP-evoked calcium response in CHO-Ga16 cells, counter-screen for TAAR1 agonist project, cell-based, fluorescence | shares compounds with TAAR1 agonist | CHO-Ga16 ATP-induced calcium, Fluo-8 fluorescence | inhibition, % at 3 µM | 39% of 2,400 active | AID 651952, 2012;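 active means inhibition above the plate's mean compound inhibition plus 3 SD, computed per plate, cut at about 22% in these data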;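 further: 0% = EC80 ATP with DMSO and 100% = DMSO wells without ATP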
# * hit, by the source's call; nt = no result given.
SMILES,OX1R antag-1,TAAR1 antagonist,OX1R antag-2,GPR7 antagonist,TAAR1 agonist,CHO parental Ca,GPR7 antag conf,MCHR1 antagonist,TAAR1 ag conf,Ga16 nonsel ag,TAAR1 desensitize,Ga16 nonsel ant
Cc1cc(N2CCCCC2)nc(NCc2ccccc2)n1,-10,64*,14,84*,100*,8,73*,89*,73*,38*,71*,50*
Cc1ccc(NS(=O)(=O)c2ccc(C(=O)OCC(=O)Nc3cc(C)on3)cc2)cc1,nt,7,nt,26*,72*,nt,38*,52*,72*,35*,50*,37*
CC(C)Oc1ccc(F)cc1-c1cc(C(=O)N2CCc3ccccc3C2)[nH]n1,nt,32,nt,nt,-1,nt,nt,nt,nt,nt,nt,nt
CC(=O)c1ccc(N2CCN(C(=S)Nc3ccccc3)CC2)cc1,-15,-2,12,8,18,0,nt,nt,nt,nt,nt,nt
CCOC(=O)CCC1(C(=O)OC)C(=O)CCCCCC=C1C(=O)OC (configuration not stated),nt,6,nt,nt,3,nt,nt,nt,nt,nt,nt,nt
O=C(c1ccc(S(=O)(=O)Nc2ccccc2)cc1)N1CCCC(C(F)(F)F)C1 (configuration not stated),3,65*,14,48*,116*,7,61*,36*,99*,58*,57*,30*
CN(C)CCCN(C(=O)c1ccc(S(=O)(=O)N2CCc3ccccc3C2)cc1)c1nc2ccc(F)cc2s1,-7,50*,19,46*,75*,-12,76*,63*,69*,46*,40,42*
CCN1C(=O)[C@H]2[C@@H](c3ccc(C(F)(F)F)cc3)N[C@]3(CCCN(Cc4ccc(Cl)cc4)C3=O)[C@H]2C1=O,nt,-17,nt,nt,2,nt,nt,nt,nt,nt,nt,nt
N#CC(C#N)=C1C=C2C=C(N3CCOCC3)CCC2CC1 (configuration not stated),nt,109*,nt,34*,682*,nt,82*,96*,726*,880*,106*,103*
CCCC1(c2ccccc2)NC(=O)N(CC(=O)c2[nH]c(C)c(C(=O)OCC)c2C)C1=O (configuration not stated),5,43,-15,22*,78*,-13,27*,45*,52*,16*,55*,29*
Cc1ccccc1OCc1n(CC(=O)OC2CC(C)CCC2C(C)C)c2ccccc2[n+]1C (configuration not stated),46*,31,16,42*,47*,33*,61*,92*,87*,23*,87*,48*
COc1cc(-c2n[nH]c(=S)n2/N=C/c2cccn2C)cc(OC)c1OC,77*,71*,2,80*,138*,29,88*,74*,139*,113*,97*,79*
COc1ccccc1C(=O)NC1CCCc2ccccc21 (configuration not stated),-36,-12,25,-21,-1,-22,nt,nt,nt,nt,nt,nt
CCOc1cc(S(=O)(=O)Nc2ccc(Cl)cn2)ccc1Cl,-9,7,26,-15,6,-14,nt,nt,nt,nt,nt,nt
CC(=O)Nc1ccc(Sc2ncccc2C(=O)Nc2ccc(F)cc2)cn1,101*,104*,-1,62*,174*,72*,98*,98*,150*,113*,106*,89*
COc1ccccc1NC(=S)NC(=O)Cc1ccc(Cl)cc1,10,107*,5,54*,125*,24,31*,37*,126*,89*,101*,73*
CCC(C)Oc1ccc(C(=O)Nc2ccc(CN3CCOCC3)cc2)cc1 (configuration not stated),nt,7,nt,-10,8,nt,nt,nt,nt,nt,nt,nt
COc1cc(OC)c(OC)cc1CCC(C)NCCC(c1ccccc1)c1ccccc1 (configuration not stated),-21,23,4,60*,52*,-1,55*,49*,48*,19*,39,25*
C=CCOC(=O)COc1ccc2c3c(c(=O)oc2c1)CCCC3,nt,-10,nt,nt,1,nt,nt,nt,nt,nt,nt,nt
O=C1/C(=C\c2cc([N+](=O)[O-])ccc2O)SC(=S)N1Cc1ccc(Cl)cc1,68*,87*,32,35*,84*,62*,47*,86*,113*,121*,102*,97*
CC(CCC(=O)NN)C1CCC2C3CCC4CC(O)CCC4(C)C3CCC12C (configuration not stated),nt,-19,nt,nt,5,nt,nt,nt,nt,nt,nt,nt
CCCC(=O)NC(=S)Nc1ccc(S(=O)(=O)Nc2ccc(OCC)cc2)cc1,13,34,3,29*,74*,5,53*,67*,85*,35*,66*,39*
NS(=O)(=O)c1ccc(NC(=O)COC(=O)C23CC4CC(CC(C4)C2)C3)cc1,2,7,3,-1,5,5,nt,nt,nt,nt,nt,nt
CC1=NN(C(N)=S)C(=O)C1N=Nc1ccc(O)cc1 (configuration not stated),nt,5,nt,0,2,nt,nt,nt,nt,nt,nt,nt
